Published values pooled from the literature.
Medium: plasma

`Cc1noc(-c2cc3cc(-c4nc(C(=O)NCc5ccncc5)[nH]c4C)ccc3[nH]2)n1` gave a Cmax of 2200 nM (Sprague-Dawley rat; oral, 10 mg/kg, suspension).
With `COc1ccc2c(=O)n(C)c(-c3ccccc3)nc2c1` the Cmax was 2130 ng/mL (male Sprague-Dawley rat; intravenous, 2 mg/kg).
The Cmax of `CCc1cc(C(=O)NC)c2nccc(N3CCc4c(cc(Cn5ccnc5)cc4-c4cn(C)nc4C(F)(F)F)C3=O)c2c1` is reported as 18400 ng/mL (male Sprague-Dawley rat; oral, 50 mg/kg).
With `C=CC(=O)N1CC2CC(n3nc(-c4ccc(C(=O)Nc5ccccn5)cc4)c4c(N)ncnc43)CC2C1` (stereo not shown) the Cmax was 2880 ng/mL (male Wistar rat; oral, 100 mg/kg).
The Cmax of `COCc1nn(Cc2ccc(Cn3ccccc3=O)cc2)cc1C(=O)NCc1nccc(OC)c1F` is reported as 1940 ng/mL (male Sprague-Dawley rat; oral, 10 mg/kg).
With `COc1cc2c3c(n(CCCN4CCOCC4)c(=O)c2cc1OC)-c1cc2c(cc1C3=O)OCO2` the Cmax was 301 ng/mL (female Fischer 344 rat; intravenous, 12 mg/m², single dose).
`O=C(Nc1cc(F)c(F)c(F)c1)c1ccc(F)c(S(=O)(=O)NCc2cccc(B(O)O)c2)c1` has a Cmax of 460 ng/mL (male Sprague-Dawley rat; intravenous, 2 mg/kg).
For `N#Cc1ccc(Nc2nc(N)cc(Oc3c(F)cc(-c4ccc(C#N)cc4)cc3F)n2)cc1`, the Cmax was 251 ng/mL (Sprague-Dawley rat; intravenous, 1 mg/kg).
`COc1cc(/C=C/C(=O)CC(=O)/C=C/c2ccc(O)c(OC)c2)ccc1O` has a Cmax of 5.99 ng/mL (male Sprague-Dawley rat; oral, 100 mg/kg).
The Cmax of `N#Cc1[nH]nnc1-c1cccc(-c2cc(F)cc(C(F)(F)F)c2)c1` is reported as 5750 ng/mL (male Sprague-Dawley rat; oral, 10 mg/kg).
`COc1ccc(C(C)=O)c(O)c1` has a Cmax of 8460 ng/mL (male Sprague-Dawley rat; oral, 100 mg/kg).
`CC[C@H](C)[C@H](NC(=O)[C@H](Cc1ccccc1)NC(=O)[C@H](CCC(=O)O)NC(=O)[C@H](CCCNC(=N)N)NC(=O)[C@H](C)NC(=O)[C@H](C)NC(=O)[C@H](CCC(N)=O)NC(=O)[C@H](CCC(=O)O)NC(=O)[C@H](CCC(=O)O)NC(=O)[C@H](CC(C)C)NC(=O)[C@H](Cc1ccc(O)cc1)NC(=O)[C@H](CO)NC(=O)[C@H](CO)NC(=O)[C@@H](NC(=O)[C@H](CC(=O)O)NC(=O)[C@H](CO)NC(=O)[C@@H](NC(=O)[C@H](Cc1ccccc1)NC(=O)[C@@H](NC(=O)CNC(=O)[C@H](CCC(=O)O)NC(=O)[C@H](C)NC(=O)CCc1c[nH]cn1)[C@@H](C)O)[C@@H](C)O)C(C)C)C(=O)N[C@@H](C)C(=O)N[C@@H](Cc1c[nH]c2ccccc12)C(=O)N[C@@H](CC(C)C)C(=O)N[C@H](C(=O)N[C@@H](CCCNC(=N)N)C(=O)NCC(=O)N[C@@H](CCCNC(=N)N)C(=O)N[C@@H](CCCCNC(=O)COCCOCCNC(=O)COCCOCCNC(=O)CC[C@H](NC(=O)CCCCCCCCCCCCCCCCC(=O)O)C(=O)O)C(=O)O)C(C)C` has a Cmax of 64.2 nM (rat; subcutaneous, 20 nmol/kg).
With `COCc1nn(Cc2ccc(Cn3ccccc3=O)cc2)cc1C(=O)NCc1nccc(OC)c1C` the Cmax was 1020 ng/mL (male Sprague-Dawley rat; oral, 10 mg/kg).
The Cmax of `CCc1cc(OC)c2nccc(N3CCc4c(cc(Cn5ccnc5)cc4-c4cn(C)nc4C(F)(F)F)C3=O)c2c1` is reported as 2700 ng/mL (male Sprague-Dawley rat; oral, 50 mg/kg).
The Cmax of `C#Cc1cccc(Nc2ncnc3cc(OCCOC)c(OCCOC)cc23)c1` is reported as 1580 ng/mL (male Sprague-Dawley rat; oral, 12 mg/kg, single dose).
For `CCOC(=O)[C@@]12C[C@@H]1[C@@H](n1ccc3c(NC)nc(C#Cc4ccc(Cl)s4)nc31)[C@H](O)[C@@H]2O`, the Cmax was 9.97 ng/mL (male Sprague-Dawley rat; oral, 1 mg/kg).
